≈ marks a conversion by molar mass, not a printed value. Calls of active or inactive are those of the source. No cut-off for these calls is given here.
Key:
Aspergillus flavus = assay: Antifungal activity against Aspergillus flavus ATCC 9170 at 0.98 to 250 ug/mL by NCCLS broth microdilution method; assay type: functional, organism-based
Procedure, shortened: (§1)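 MIC by broth microdilution per NCCLS M27-A3/M38-A2 in RPMI-1640 buffered to pH 7.0 with MOPS. Twofold dilutions from 250–0.98 µg/mL, final DMSO ≤1%. Inoculum 1–5 × 10³ CFU/mL. Incubated in a moist dark chamber, 30 °C for Aspergillus and 28–30 °C for dermatophytes. Read visually when control growth allowed. Endpoint is the lowest concentration giving total inhibition of visible growth (MIC100).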

[1] = test system: Trichophyton mentagrophytes; assay: Antifungal activity against Trichophyton mentagrophytes ATCC 9972 by NCCLS broth microdilution method; assay type: functional; conditions: read-out: MIC100; procedure, shortened: as §1
Candida albicans [2] = assay: Antifungal activity against Candida albicans ATCC 10231 assessed as growth inhibition at 3.9 ug/mL after 24 hrs by microplate reader analysis; assay type: functional; conditions: ATCC 10231, 24 h, read-out: GI
Procedure, shortened: (§2)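 96-well RPMI-1640 wells with compound at final 250–0.98 µg/mL (DMSO ≤1%). Inoculum 100 µL, 1–5 × 10³ CFU/mL, 200 µL final. Each well includes growth (DMSO, no compound) and sterility controls. % inhibition = 100 − (CTW−SCW)/(GCW−SCW) × 100, run in duplicate.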

Candida tropicalis [3] = assay: Antifungal activity against Candida tropicalis assessed as growth inhibition at 62.5 ug/mL by microplate reader analysis; assay type: functional; conditions: read-out: GI
Candida albicans [4] = assay: Antifungal activity against Candida albicans ATCC 10231 assessed as growth inhibition at 31.25 ug/mL after 24 hrs by microplate reader analysis; assay type: functional; conditions: ATCC 10231, 24 h, read-out: GI; procedure, shortened: as §2
Aspergillus niger = assay: Antifungal activity against Aspergillus niger ATCC 9029 at 0.98 to 250 ug/mL by NCCLS broth microdilution method; assay type: functional, organism-based; procedure, shortened: as §1
Trichophyton rubrum [5] = assay: Antifungal activity against Trichophyton rubrum CCC 110 by NCCLS broth microdilution method; assay type: functional; conditions: read-out: MIC100; procedure, shortened: as §1
[6] = Acute toxicity in bony fish assessed as mortality at 35 ug/mL after 96 hrs; conditions: actinopterygii; read-out: Activity
Procedure, shortened: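 Guppy (Poecilia reticulata) acute static exposure: 10 fish per concentration in 2 L wide-mouthed jars holding the test solution. Compounds were added from […] to give the final concentrations. Dead fish were counted and removed every 24 h, with general condition noted; percentage mortality was scored at 96 h. Two experiments, each in triplicate.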

Cryptococcus neoformans [7] = assay: Fungicidal activity against Cryptococcus neoformans ATCC 32264 after 48 hrs by agar plate dilution method; assay type: functional; conditions: ATCC 32264, 48 h
Procedure, shortened: (§3)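 MFC: after the microdilution MIC, material from each clear well was plated onto RPMI-1640 agar buffered with MOPS. Plates incubated at 30 °C and read after 48 h. MFC is the lowest concentration giving total inhibition of visible growth.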

Candida tropicalis [8] = assay: Antifungal activity against Candida tropicalis by microplate reader analysis; assay type: functional
Candida albicans [9] = assay: Antifungal activity against Candida albicans ATCC 10231 assessed as growth inhibition at 125 ug/mL after 24 hrs by microplate reader analysis; assay type: functional; conditions: ATCC 10231, 24 h, read-out: GI; procedure, shortened: as §2
Cryptococcus neoformans [10] = assay: Antifungal activity against Cryptococcus neoformans ATCC 32264 assessed as growth inhibition at 62.5 ug/mL after 48 hrs by microplate reader analysis; assay type: functional; conditions: ATCC 32264, 48 h, read-out: GI
Procedure, shortened: (§4)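 Microplate growth-inhibition assay in RPMI-1640, compound at final 250–0.98 µg/mL (DMSO ≤1%). Inoculum 1–5 × 10³ CFU/mL. Sterility and DMSO growth controls included. Percent inhibition is computed from blank-corrected OD relative to the growth control, tested in duplicate.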

Cryptococcus neoformans [11] = assay: Antifungal activity against Cryptococcus neoformans ATCC 32264 after 48 hrs by microplate reader analysis; assay type: functional; conditions: ATCC 32264, 48 h; procedure, shortened: as §4
Candida albicans [12] = assay: Antifungal activity against Candida albicans ATCC 10231 assessed as growth inhibition at 15.6 ug/mL after 24 hrs by microplate reader analysis; assay type: functional; conditions: ATCC 10231, 24 h, read-out: GI; procedure, shortened: as §2
Cryptococcus neoformans [13] = assay: Antifungal activity against Cryptococcus neoformans ATCC 32264 assessed as growth inhibition at 250 ug/mL after 48 hrs by microplate reader analysis; assay type: functional; conditions: ATCC 32264, 48 h, read-out: GI; procedure, shortened: as §4
Cryptococcus neoformans [14] = assay: Antifungal activity against Cryptococcus neoformans ATCC 32264 assessed as growth inhibition at 31.25 ug/mL after 48 hrs by microplate reader analysis; assay type: functional; conditions: ATCC 32264, 48 h, read-out: GI; procedure, shortened: as §4
Cryptococcus neoformans [15] = assay: Antifungal activity against Cryptococcus neoformans ATCC 32264 assessed as growth inhibition at 125 ug/mL after 48 hrs by microplate reader analysis; assay type: functional; conditions: ATCC 32264, 48 h, read-out: GI; procedure, shortened: as §4
Candida albicans [16] = assay: Antifungal activity against Candida albicans ATCC 10231 after 48 hrs by NCCLS broth microdilution method; assay type: functional; conditions: ATCC 10231, 48 h, read-out: MIC100
Procedure, shortened: (§5)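 Yeast MIC by NCCLS M27-A3 broth microdilution in RPMI-1640 buffered to pH 7.0 with MOPS. Twofold dilutions of 250–0.98 µg/mL, final DMSO ≤1%. Inoculum 1–5 × 10³ CFU/mL. Incubated at 30 °C in a moist dark chamber. Read visually at 48 h. MIC100 is the lowest concentration with no visible growth versus drug-free control.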

[17] = test system: Trichophyton mentagrophytes; assay: Fungicidal activity against Trichophyton mentagrophytes ATCC 9972 at 0.98 to 250 ug/mL after 48 hrs by agar plate dilution method; assay type: functional, organism-based
Procedure, shortened: (§6)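 Samples from each clear well of the MIC broth microdilution tray were plated onto RPMI-1640 agar buffered with MOPS. That tray had compounds twofold diluted in RPMI (pH 7.0, MOPS) from 250–0.98 µg/mL with inoculum of 1–5 × 10³ CFU/mL, incubated at 28–30 °C for dermatophytes. Plates were incubated at 30 °C and read at 48 h. MFC was taken as the lowest concentration giving total inhibition of visible growth.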

Candida tropicalis [18] = assay: Antifungal activity against Candida tropicalis assessed as growth inhibition at 7.8 ug/mL by microplate reader analysis; assay type: functional; conditions: read-out: GI
Cryptococcus neoformans [19] = assay: Antifungal activity against Cryptococcus neoformans ATCC 32264 assessed as growth inhibition at 3.9 ug/mL after 48 hrs by microplate reader analysis; assay type: functional; conditions: ATCC 32264, 48 h, read-out: GI; procedure, shortened: as §4
Candida tropicalis [20] = assay: Antifungal activity against Candida tropicalis assessed as growth inhibition at 31.25 ug/mL by microplate reader analysis; assay type: functional; conditions: read-out: GI
Aspergillus fumigatus = assay: Antifungal activity against Aspergillus fumigatus ATCC 26934 at 0.98 to 250 ug/mL by NCCLS broth microdilution method; assay type: functional, organism-based; procedure, shortened: as §1
Trichophyton rubrum [21] = assay: Fungicidal activity against Trichophyton rubrum CCC 110 at 0.98 to 250 ug/mL after 48 hrs by agar plate dilution method; assay type: functional, organism-based; procedure, shortened: as §6
Candida tropicalis [22] = assay: Antifungal activity against Candida tropicalis after 48 hrs by NCCLS broth microdilution method; assay type: functional; conditions: read-out: MIC100; procedure, shortened: as §5
Candida albicans [23] = assay: Antifungal activity against Candida albicans ATCC 10231 assessed as growth inhibition at 7.8 ug/mL after 24 hrs by microplate reader analysis; assay type: functional; conditions: ATCC 10231, 24 h, read-out: GI; procedure, shortened: as §2
Candida tropicalis [24] = assay: Fungicidal activity against Candida tropicalis after 48 hrs by agar plate dilution method; assay type: functional; procedure, shortened: as §3
Candida tropicalis [25] = assay: Antifungal activity against Candida tropicalis assessed as growth inhibition at 15.6 ug/mL by microplate reader analysis; assay type: functional; conditions: read-out: GI
Candida albicans [26] = assay: Antifungal activity against Candida albicans ATCC 10231 assessed as growth inhibition at 250 ug/mL after 24 hrs by microplate reader analysis; assay type: functional; conditions: ATCC 10231, 24 h, read-out: GI; procedure, shortened: as §2
Candida tropicalis [27] = assay: Antifungal activity against Candida tropicalis assessed as growth inhibition at 125 ug/mL by microplate reader analysis; assay type: functional; conditions: read-out: GI
Cryptococcus neoformans [28] = assay: Antifungal activity against Cryptococcus neoformans ATCC 32264 assessed as growth inhibition at 7.8 ug/mL after 48 hrs by microplate reader analysis; assay type: functional; conditions: ATCC 32264, 48 h, read-out: GI; procedure, shortened: as §4
Candida albicans [29] = assay: Antifungal activity against Candida albicans ATCC 10231 after 24 hrs by microplate reader analysis; assay type: functional; conditions: ATCC 10231, 24 h; procedure, shortened: as §2
Candida albicans [30] = assay: Antifungal activity against Candida albicans ATCC 10231 assessed as growth inhibition at 62.5 ug/mL after 24 hrs by microplate reader analysis; assay type: functional; conditions: ATCC 10231, 24 h, read-out: GI; procedure, shortened: as §2
Cryptococcus neoformans [31] = assay: Antifungal activity against Cryptococcus neoformans ATCC 32264 assessed as growth inhibition at 15.6 ug/mL after 48 hrs by microplate reader analysis; assay type: functional; conditions: ATCC 32264, 48 h, read-out: GI; procedure, shortened: as §4
Candida tropicalis [32] = assay: Antifungal activity against Candida tropicalis assessed as growth inhibition at 3.9 ug/mL by microplate reader analysis; assay type: functional; conditions: read-out: GI
Nannizzia gypsea = assay: Antifungal activity against Microsporum gypseum CCC 115 at 0.98 to 250 ug/mL by NCCLS broth microdilution method; assay type: functional, organism-based; procedure, shortened: as §1
Cryptococcus neoformans [33] = assay: Antifungal activity against Cryptococcus neoformans ATCC 32264 after 48 hrs by NCCLS broth microdilution method; assay type: functional; conditions: ATCC 32264, 48 h, read-out: MIC100; procedure, shortened: as §5
Candida tropicalis [34] = assay: Antifungal activity against Candida tropicalis assessed as growth inhibition at 250 ug/mL by microplate reader analysis; assay type: functional; conditions: read-out: GI
Candida albicans [35] = assay: Fungicidal activity against Candida albicans ATCC 10231 after 48 hrs by agar plate dilution method; assay type: functional; conditions: ATCC 10231, 48 h; procedure, shortened: as §3

CCCCNc1nc(N)nc(OC)c1N=O
Activity (Aspergillus flavus): inactive
MIC [1]: 250 µg/mL (≈ 1110 µM)
inhibition of growth at 3.9 µg/mL (Candida albicans [2]): 20%
inhibition of growth at 62.5 µg/mL (Candida tropicalis [3]): 100%
inhibition of growth at 31.25 µg/mL (Candida albicans [4]): 98.2%
Activity (Aspergillus niger): inactive
MIC (Trichophyton rubrum [5]): 250 µg/mL (≈ 1110 µM)
mortality at 96 h, 35 ug/mL [6]: 0%
MFC (Cryptococcus neoformans [7]): 250 µg/mL (≈ 1110 µM)
MIC50 (Candida tropicalis [8]): 7.8 µg/mL (≈ 34.6 µM)
inhibition of growth at 125 µg/mL (Candida albicans [9]): 100%
inhibition of growth at 62.5 µg/mL (Cryptococcus neoformans [10]): 85.5%
MIC50 (Cryptococcus neoformans [11]): 7.8 µg/mL (≈ 34.6 µM)
inhibition of growth at 15.6 µg/mL (Candida albicans [12]): 86.2%
inhibition of growth at 250 µg/mL (Cryptococcus neoformans [13]): 100%
inhibition of growth at 31.25 µg/mL (Cryptococcus neoformans [14]): 75%
inhibition of growth at 125 µg/mL (Cryptococcus neoformans [15]): 100%
MIC (Candida albicans [16]): 62.5 µg/mL (≈ 277 µM)
Activity [17]: inactive
inhibition of growth at 7.8 µg/mL (Candida tropicalis [18]): 57.7%
inhibition of growth at 3.9 µg/mL (Cryptococcus neoformans [19]): 11.3%
inhibition of growth at 31.25 µg/mL (Candida tropicalis [20]): 93.2%
Activity (Aspergillus fumigatus): inactive
Activity (Trichophyton rubrum [21]): inactive
MIC (Candida tropicalis [22]): 62.5 µg/mL (≈ 277 µM)
inhibition of growth at 7.8 µg/mL (Candida albicans [23]): 50.4%
MFC (Candida tropicalis [24]): 250 µg/mL (≈ 1110 µM)
inhibition of growth at 15.6 µg/mL (Candida tropicalis [25]): 85.2%
inhibition of growth at 250 µg/mL (Candida albicans [26]): 100%
inhibition of growth at 125 µg/mL (Candida tropicalis [27]): 100%
inhibition of growth at 7.8 µg/mL (Cryptococcus neoformans [28]): 52.4%
MIC50 (Candida albicans [29]): 7.8 µg/mL (≈ 34.6 µM)
inhibition of growth at 62.5 µg/mL (Candida albicans [30]): 100%
inhibition of growth at 15.6 µg/mL (Cryptococcus neoformans [31]): 63.1%
inhibition of growth at 3.9 µg/mL (Candida tropicalis [32]): 16.3%
Activity (Nannizzia gypsea): inactive
MIC (Cryptococcus neoformans [33]): 125 µg/mL (≈ 555 µM)
inhibition of growth at 250 µg/mL (Candida tropicalis [34]): 100%
MFC (Candida albicans [35]): 250 µg/mL (≈ 1110 µM)

— ChEMBL document CHEMBL2146464, “Structure-activity relationship study of nitrosopyrimidines acting as antifungal agents” (Bioorg Med Chem, 2012)
